# Reference: ChEMBL document CHEMBL1144664, “Design, synthesis, and SAR of new pyrrole-oxindole progesterone receptor modulators leading to 5-(7-fluoro-3,3-dimethyl-2-oxo-2,3-dihydro-1H-indol-5-yl)-1-methyl-1H-pyrrole-2-carbonitrile (WAY-255348)” (J Med Chem, 2008)
# Active and inactive are the calls of the source. No cut-off for these calls is given here.
# What was measured:
# [1] = Stability in cynomolgus monkey liver microsome assessed as half life; format: ADME, Macaca fascicularis; conditions: liver microsomes
# Outline: (§1)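 Female rat, cynomolgus monkey and human liver microsome stability; half-life (min) reported.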
# [2] = target: T1, Glucocorticoid receptor (Homo sapiens) (UniProt P04150); test: Antagonist activity at human GR ligand binding domain expressed in african green monkey COS7 cells in presence of Dexamethasone by Gal4 hybrid assay; format: cell-based; conditions: COS-7
# T1 sequence (whole entry): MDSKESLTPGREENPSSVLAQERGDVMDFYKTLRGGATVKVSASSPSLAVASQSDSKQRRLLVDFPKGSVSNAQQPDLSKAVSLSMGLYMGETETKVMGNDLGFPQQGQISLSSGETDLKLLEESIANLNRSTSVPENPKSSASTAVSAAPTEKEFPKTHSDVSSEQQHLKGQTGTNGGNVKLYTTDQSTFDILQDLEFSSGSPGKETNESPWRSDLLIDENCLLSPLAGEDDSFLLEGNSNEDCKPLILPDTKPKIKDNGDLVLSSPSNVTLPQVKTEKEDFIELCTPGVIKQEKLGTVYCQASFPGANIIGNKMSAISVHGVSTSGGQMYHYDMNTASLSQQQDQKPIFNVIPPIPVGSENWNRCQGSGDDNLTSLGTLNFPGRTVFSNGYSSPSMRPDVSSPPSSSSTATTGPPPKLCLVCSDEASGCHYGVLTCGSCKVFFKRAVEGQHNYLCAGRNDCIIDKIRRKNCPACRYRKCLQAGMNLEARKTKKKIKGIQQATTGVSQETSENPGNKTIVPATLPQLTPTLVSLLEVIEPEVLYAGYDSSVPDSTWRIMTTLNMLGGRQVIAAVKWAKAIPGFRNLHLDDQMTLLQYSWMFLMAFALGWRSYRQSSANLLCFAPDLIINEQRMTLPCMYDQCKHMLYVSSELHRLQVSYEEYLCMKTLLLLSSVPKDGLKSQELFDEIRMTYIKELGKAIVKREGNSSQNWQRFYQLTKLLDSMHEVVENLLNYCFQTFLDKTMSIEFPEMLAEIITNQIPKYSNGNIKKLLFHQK
# Rattus norvegicus [3] = organism: Rattus norvegicus; test: Antagonist activity in rat uterus assessed as progesterone-induced decidualization response in stromal cells; format: functional
# Outline: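 Female rat decidualization model: compound given orally in 0.5% methyl cellulose/2% Tween 80 to antagonize the progesterone-induced decidual response of uterine stromal cells. ED50 reported.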
# Cynomolgus monkey = test: Inhibition of ovulation in cynomolgus monkey assessed as basal level of progesterone at 10 mg/kg; format: functional, organism-based; set-up: dose 10 mg/kg; conditions: Macaca fascicularis
# Outline: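 Normally cycling cynomolgus monkeys dosed orally, daily at 1, 3 or 10 mg/kg (n=4–6) or vehicle (n=2), in 2% Tween 80/0.5% methylcellulose for 30 days from cycle day 2. Serum sampled three times weekly; progesterone measured by radioimmunoassay to detect a luteal-phase rise as the sign of ovulation.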
# [4] = Drug level in Sprague-Dawley rat at 0.5 mg/kg, iv; format: ADME, organism-based; set-up: dose 0.5 mg/kg, route intravenous; conditions: in vivo
# Outline: (§2)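 Female Sprague–Dawley rats dosed as 1-in-4 cassette or discrete studies. iv in DMSO/PEG200 20:80; po in aqueous 2% Tween 80/0.5% methyl cellulose. Parameters reported: C0, Cmax, t1/2, plasma clearance, Vss, AUC0-inf and %F.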
# Rhesus monkey [5] = test: Effect on myometrial weight of rhesus monkey; format: functional, Macaca mulatta
# Outline: (§3)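 Adult female rhesus macaques (n=3) with regular cycles dosed 10 mg/(kg·day) po in 2% Tween 80/0.5% methylcellulose with cherry flavoring for 28 days from cycle day 2. Serum estradiol and progesterone measured every 3 days. Necropsy on day 28. Uterine weights are of half the uterus; KI-67 and mitotic indices counted per 1000 cells. Values given as mean ± SE.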
# Rattus norvegicus [6] = test: Drug level in Sprague-Dawley rat at 1 mg/kg, iv; format: ADME, organism-based; set-up: dose 1 mg/kg, route intravenous; conditions: in vivo; outline: as §2
# Rhesus monkey [7] = test: Effect on cell proliferation in rhesus monkey assessed as number of mitotic cells per 1000 cells
# [8] = Stability in human liver microsome assessed as half life; format: ADME; conditions: liver microsomes; outline: as §1
# [9] = AUC (0 to infinity) in Sprague-Dawley rat at 0.5 mg/kg, iv; format: ADME, organism-based; set-up: time infinity, dose 0.5 mg/kg, route intravenous; conditions: plasma
# [10] = Oral bioavailability in Sprague-Dawley rat at 5 mg/kg; format: ADME, organism-based; conditions: in vivo; outline: as §2
# [11] = Plasma clearance in cynomolgus monkey at 1 mg/kg, iv; format: ADME, organism-based, Macaca fascicularis; set-up: dose 1 mg/kg, route intravenous
# [12] = Cmax in cynomolgus monkey at 5 mg/kg, po; format: ADME, organism-based, Macaca fascicularis; set-up: dose 5 mg/kg, route oral; conditions: in vivo
# [13] = AUC (0 to infinity) in Sprague-Dawley rat at 1 mg/kg, iv; format: ADME, organism-based; set-up: time infinity, dose 1 mg/kg, route intravenous; conditions: plasma
# [14] = Volume of distribution at steady state in Sprague-Dawley rat at 1 mg/kg, iv; format: ADME, organism-based; set-up: dose 1 mg/kg, route intravenous; conditions: in vivo, read-out: Vdss; outline: as §2
# [15] = Half life in cynomolgus monkey at 5 mg/kg, po; format: ADME, organism-based, Macaca fascicularis; set-up: dose 5 mg/kg, route oral; conditions: in vivo
# [16] = Oral bioavailability in cynomolgus monkey at 5 mg/kg; format: ADME, organism-based, Macaca fascicularis; conditions: in vivo
# Rhesus monkey [17] = test: Effect on endometrium thickness of rhesus monkey; format: functional, Macaca mulatta; outline: as §3
# [18] = Drug level in cynomolgus monkey at 1 mg/kg, iv; format: ADME, organism-based, Macaca fascicularis; set-up: dose 1 mg/kg, route intravenous; conditions: in vivo
# Rhesus monkey [19] = test: Effect on basalis KI67 assessed as number of KI67 labeled cells of rhesus monkey; format: functional, Macaca mulatta; outline: as §3
# Rhesus monkey [20] = test: Effect on ovulation rate of rhesus monkey; format: functional, organism-based; conditions: Macaca mulatta; outline: as §3
smiles,measurement,setting,value
Cn1c(C#N)ccc1-c1cc(F)c2c(c1)C(C)(C)C(=O)N2,half-life,[1],19 min
same,Activity,[2],inactive
same,ED50,Rattus norvegicus [3],0.3 mg/kg
same,Activity,Cynomolgus monkey,Active
same,C0,[4],385 ng/mL
same,Activity,Rhesus monkey [5],1760 mg
same,Drug uptake,Rattus norvegicus [6],528 ng/mL
same,Activity,Rhesus monkey [7],2.2
same,half-life,[8],> 30 min
same,AUC(0-inf),[9],1980 ng·h/mL
same,bioavailability,[10],31%
same,clearance,[11],7 mL/min/kg
same,Cmax,[12],179 ng/mL
same,AUC(0-inf),[13],4650 ng·h/mL
same,Vd,[14],2.4 L/kg
same,half-life,[15],942 min
same,bioavailability,[16],49%
same,Activity,Rhesus monkey [17],2.2 mm
same,C0,[18],856 ng/mL
same,Activity,Rhesus monkey [19],0
same,Activity,Rhesus monkey [20],inactive
